Assays:
primary mouse neurons = test: MTT cytotoxicity / cell viability, noncancer cells; format: cell-based; details: 24 h, n = 3
Summary of the method: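 Primary mouse neurons were grown in serum-free DMEM/F12-based neural medium with L-glutamine, HEPES, penicillin/streptomycin and supplement. They were plated at 1×10^4 cells/well and allowed to spread for 24 h at 37 °C, 5% CO2, then treated with the test compound at 2 or 10 μM for 24 h. MTT was added for 4 h, then solubilizing solution for 4 h. Absorbance was read at 560 and 590 nm. Runs were in triplicate, with Student's t tests.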

U-87-MG spheroids = test: Calcein-AM spheroid viability assay; format: cell-based, human; details: 10 μM, 24 h; six-day old spheroids, 10000 cells/well
Summary of the method: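 Six-day-old U-87-MG spheroids seeded at 10000 cells/well in U-bottom low-attachment 24-well plates from monolayers grown to 70% confluence, in serum-free B27 neuronal basal medium or FBS-supplemented EMEM, with medium changed every 3 days. Exposed to the test compound at 10 μM for 24 h, moved to a fresh plate, washed three times with assay buffer, then stained with 3 μM Calcein-AM for 1 h at 37 °C. Imaged by fluorescence.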

U-87-MG cells = test: Annexin V FITC-propidium iodide apoptosis assay, FACS; format: cell-based, human; details: Annexin V FITC/PI quadrant
FABP3 (U-87-MG cells) = FABP3 (U-87-MG cells) (Homo sapiens, UniProt P05413); test: FABP3-mediated internalization, antibody labeling and FACS; format: cell-based; details: serum-free, 10 μM, FACS, Coralite 594-conjugated FABP3 antibody
Summary of the method: (§1)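 Cells were kept in serum-free neuronal basal medium with B27 and seeded at 1×10^4 cells/well in 6-well plates, then left to spread for 4 h at 37 °C, 5% CO2. They were incubated with Coralite 594-conjugated anti-FABP3 mouse antibody, then with the test compound (10 μM) for 24 h. Cells were trypsinized, pelleted at […] for 5 min, resuspended in FACS buffer and filtered. Flow cytometry used 582 nm excitation.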

FABP3 (U-138-MG cells) = FABP3 (U-138-MG cells) (Homo sapiens, UniProt P05413); test: as above; format: cell-based; details: serum-free, 10 μM, FACS, Coralite 594-conjugated FABP3 antibody
Summary of the method: as §1

Chain of FABP3 (U-138-MG cells) (P05413 whole entry): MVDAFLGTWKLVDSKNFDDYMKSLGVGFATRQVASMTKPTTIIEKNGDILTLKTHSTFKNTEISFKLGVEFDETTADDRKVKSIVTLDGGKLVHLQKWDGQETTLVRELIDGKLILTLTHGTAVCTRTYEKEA
Chain of FABP3 (U-87-MG cells) (P05413 whole entry): as above

FABP3-mediated internalization (FABP3 (U-87-MG cells)) | FABP3-mediated internalization (FABP3 (U-138-MG cells)) | Molecule | cell viability (primary mouse neurons; 2 μM) | cell viability (primary mouse neurons; 10 μM) | spheroid viability, Calcein-AM fluorescence (U-87-MG spheroids) | necrotic cells (U-87-MG cells; 2 μM) | necrotic cells (U-87-MG cells; 10 μM)
 |  | COc1cccc2c1C(=O)c1c(O)c3c(c(O)c1C2=O)C[C@@](O)(C(=O)CO)C[C@@H]3O[C@H]1C[C@H](N)[C@H](O)[C@H](C)O1 [DOX, doxorubicin] | 49.3% | 27.2% | scattered viable cells were seen throughout the spheroid | 7.2% | 24%
did not show internalization | did not show internalization | ACGLSGLCVAK [A-COOP-K] |  |  |  |  | 

— publication PMC10077566 (ACS Omega, 2023)
